Source: ChEMBL document CHEMBL3392991, “Structure-based design of bacterial nitric oxide synthase inhibitors” (J Med Chem, 2015)
Activity calls are given as the source filed them. The rule behind the calls is not given here.

Tests used:
Bacillus subtilis [1] = assay: Displacement of imidazole from Bacillus subtilis NOS in presence of 50 uM H4B
Bacillus subtilis [2] = assay: Inhibition of NADPH-dependent Bacillus subtilis NOS using bBiDomain and Escherichia coli flavodoxin reductase YumC assessed as nitrite level at 300 uM by Griess reaction; set-up: Activity: scale not given: the % may be the effect or the level left
Procedure, shortened: (§1)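 bBiDomain with the flavodoxin reductase YumC, NADPH-driven, 50 μM H4B included. Inhibitor tested over a range of concentrations. Nitrite measured at a single time point.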

Bacillus subtilis [3] = assay: Inhibition of NADPH-dependent Bacillus subtilis NOS using bBiDomain and Escherichia coli flavodoxin reductase YumC assessed as nitrite level up to 800 uM by Griess reaction; procedure, shortened: as §1
Bacillus subtilis [4] = assay: Displacement of imidazole from Bacillus subtilis NOS
Nitric oxide synthase 3 = target: T1, Nitric oxide synthase 3 (Bos taurus, UniProt P29473); assay: Inhibition of bovine eNOS
T1 sequence (P29473 whole entry): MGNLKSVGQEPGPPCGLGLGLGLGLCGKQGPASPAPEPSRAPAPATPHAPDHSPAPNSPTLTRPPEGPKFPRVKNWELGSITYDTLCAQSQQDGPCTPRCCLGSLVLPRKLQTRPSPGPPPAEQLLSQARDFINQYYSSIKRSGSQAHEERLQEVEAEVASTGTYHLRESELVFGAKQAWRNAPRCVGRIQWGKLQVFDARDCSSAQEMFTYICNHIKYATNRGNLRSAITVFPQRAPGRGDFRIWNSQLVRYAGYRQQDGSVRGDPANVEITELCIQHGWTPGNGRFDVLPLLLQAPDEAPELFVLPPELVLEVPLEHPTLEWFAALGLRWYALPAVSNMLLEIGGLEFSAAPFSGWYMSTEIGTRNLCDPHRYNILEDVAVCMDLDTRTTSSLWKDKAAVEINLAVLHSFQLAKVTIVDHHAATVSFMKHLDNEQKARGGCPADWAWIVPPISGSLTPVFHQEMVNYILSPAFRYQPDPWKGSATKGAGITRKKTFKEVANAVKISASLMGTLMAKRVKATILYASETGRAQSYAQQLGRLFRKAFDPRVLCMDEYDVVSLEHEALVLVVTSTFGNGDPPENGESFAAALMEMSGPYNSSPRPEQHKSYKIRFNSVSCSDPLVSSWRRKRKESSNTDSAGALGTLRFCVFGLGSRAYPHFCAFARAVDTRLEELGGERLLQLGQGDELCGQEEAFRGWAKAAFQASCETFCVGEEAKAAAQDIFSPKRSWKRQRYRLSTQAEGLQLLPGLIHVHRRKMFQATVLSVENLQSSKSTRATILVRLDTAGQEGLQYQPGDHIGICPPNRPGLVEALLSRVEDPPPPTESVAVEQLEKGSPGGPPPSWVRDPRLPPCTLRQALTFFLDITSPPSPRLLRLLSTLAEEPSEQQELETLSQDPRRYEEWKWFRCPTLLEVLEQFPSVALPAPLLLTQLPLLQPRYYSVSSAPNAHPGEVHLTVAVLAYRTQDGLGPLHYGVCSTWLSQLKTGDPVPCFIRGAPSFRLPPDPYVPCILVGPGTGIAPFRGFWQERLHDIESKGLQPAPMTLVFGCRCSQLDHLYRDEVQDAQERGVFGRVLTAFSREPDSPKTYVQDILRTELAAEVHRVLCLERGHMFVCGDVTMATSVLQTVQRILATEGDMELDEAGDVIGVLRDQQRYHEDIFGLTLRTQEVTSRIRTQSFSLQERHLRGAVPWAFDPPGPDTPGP

[5] = target: T2, Nitric oxide synthase, inducible (Mus musculus, UniProt P29477); assay: Inhibition of mouse iNOS
T2 sequence (P29477 whole entry): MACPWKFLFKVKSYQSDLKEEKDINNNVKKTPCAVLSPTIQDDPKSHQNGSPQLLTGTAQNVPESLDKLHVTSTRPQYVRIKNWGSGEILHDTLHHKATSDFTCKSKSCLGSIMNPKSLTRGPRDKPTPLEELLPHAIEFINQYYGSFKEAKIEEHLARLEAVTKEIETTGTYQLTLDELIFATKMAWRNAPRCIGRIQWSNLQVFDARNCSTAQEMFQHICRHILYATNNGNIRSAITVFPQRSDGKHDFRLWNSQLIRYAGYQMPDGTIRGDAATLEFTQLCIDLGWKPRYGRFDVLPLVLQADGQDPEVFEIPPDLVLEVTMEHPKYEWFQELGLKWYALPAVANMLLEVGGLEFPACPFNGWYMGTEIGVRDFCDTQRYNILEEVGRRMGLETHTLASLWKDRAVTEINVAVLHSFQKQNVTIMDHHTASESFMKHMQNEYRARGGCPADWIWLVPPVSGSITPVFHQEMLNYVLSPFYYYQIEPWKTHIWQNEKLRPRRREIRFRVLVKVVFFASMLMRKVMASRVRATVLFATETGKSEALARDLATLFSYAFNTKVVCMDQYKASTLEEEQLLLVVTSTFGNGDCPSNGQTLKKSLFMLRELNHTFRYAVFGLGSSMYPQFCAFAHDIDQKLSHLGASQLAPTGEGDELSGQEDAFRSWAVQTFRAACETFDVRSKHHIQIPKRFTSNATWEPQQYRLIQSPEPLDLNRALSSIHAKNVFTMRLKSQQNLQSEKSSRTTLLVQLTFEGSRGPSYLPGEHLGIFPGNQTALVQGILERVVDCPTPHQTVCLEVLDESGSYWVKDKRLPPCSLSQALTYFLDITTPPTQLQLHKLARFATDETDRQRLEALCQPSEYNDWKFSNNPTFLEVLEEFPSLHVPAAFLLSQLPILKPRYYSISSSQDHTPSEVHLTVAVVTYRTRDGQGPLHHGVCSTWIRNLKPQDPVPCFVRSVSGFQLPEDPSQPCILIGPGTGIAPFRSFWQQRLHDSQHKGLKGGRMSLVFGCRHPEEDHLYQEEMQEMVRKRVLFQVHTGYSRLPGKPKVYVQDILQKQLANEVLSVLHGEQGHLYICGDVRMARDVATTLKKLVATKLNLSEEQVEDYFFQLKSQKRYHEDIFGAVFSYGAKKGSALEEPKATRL

Nitric oxide synthase 1 = Nitric oxide synthase 1 (Rattus norvegicus, UniProt P29476); assay: Inhibition of rat nNOS
Bacillus subtilis [6] = assay: Antibacterial activity against delta nos Bacillus subtilis assessed as bacterial growth up to 800 uM measured after overnight incubation relative to control; type: functional; conditions: in the assay text read “at 500 uM” for “up to 800 uM”
Procedure, shortened: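 WT (ATCC 23857) and Δnos strains grown to OD600 ≈ 1.0, diluted to OD600 0.6 in LB, then mixed with M9 minimal media with or without NOS inhibitor (final 500 μM) and/or acriflavine (final 800 μM). 30 min at 30 °C, serially diluted, plated on LB agar + 0.5% glucose, overnight at 37 °C. CFU counted; percent survival relative to untreated cells.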

Nitric oxide synthase 1, sequence (P29476 whole entry): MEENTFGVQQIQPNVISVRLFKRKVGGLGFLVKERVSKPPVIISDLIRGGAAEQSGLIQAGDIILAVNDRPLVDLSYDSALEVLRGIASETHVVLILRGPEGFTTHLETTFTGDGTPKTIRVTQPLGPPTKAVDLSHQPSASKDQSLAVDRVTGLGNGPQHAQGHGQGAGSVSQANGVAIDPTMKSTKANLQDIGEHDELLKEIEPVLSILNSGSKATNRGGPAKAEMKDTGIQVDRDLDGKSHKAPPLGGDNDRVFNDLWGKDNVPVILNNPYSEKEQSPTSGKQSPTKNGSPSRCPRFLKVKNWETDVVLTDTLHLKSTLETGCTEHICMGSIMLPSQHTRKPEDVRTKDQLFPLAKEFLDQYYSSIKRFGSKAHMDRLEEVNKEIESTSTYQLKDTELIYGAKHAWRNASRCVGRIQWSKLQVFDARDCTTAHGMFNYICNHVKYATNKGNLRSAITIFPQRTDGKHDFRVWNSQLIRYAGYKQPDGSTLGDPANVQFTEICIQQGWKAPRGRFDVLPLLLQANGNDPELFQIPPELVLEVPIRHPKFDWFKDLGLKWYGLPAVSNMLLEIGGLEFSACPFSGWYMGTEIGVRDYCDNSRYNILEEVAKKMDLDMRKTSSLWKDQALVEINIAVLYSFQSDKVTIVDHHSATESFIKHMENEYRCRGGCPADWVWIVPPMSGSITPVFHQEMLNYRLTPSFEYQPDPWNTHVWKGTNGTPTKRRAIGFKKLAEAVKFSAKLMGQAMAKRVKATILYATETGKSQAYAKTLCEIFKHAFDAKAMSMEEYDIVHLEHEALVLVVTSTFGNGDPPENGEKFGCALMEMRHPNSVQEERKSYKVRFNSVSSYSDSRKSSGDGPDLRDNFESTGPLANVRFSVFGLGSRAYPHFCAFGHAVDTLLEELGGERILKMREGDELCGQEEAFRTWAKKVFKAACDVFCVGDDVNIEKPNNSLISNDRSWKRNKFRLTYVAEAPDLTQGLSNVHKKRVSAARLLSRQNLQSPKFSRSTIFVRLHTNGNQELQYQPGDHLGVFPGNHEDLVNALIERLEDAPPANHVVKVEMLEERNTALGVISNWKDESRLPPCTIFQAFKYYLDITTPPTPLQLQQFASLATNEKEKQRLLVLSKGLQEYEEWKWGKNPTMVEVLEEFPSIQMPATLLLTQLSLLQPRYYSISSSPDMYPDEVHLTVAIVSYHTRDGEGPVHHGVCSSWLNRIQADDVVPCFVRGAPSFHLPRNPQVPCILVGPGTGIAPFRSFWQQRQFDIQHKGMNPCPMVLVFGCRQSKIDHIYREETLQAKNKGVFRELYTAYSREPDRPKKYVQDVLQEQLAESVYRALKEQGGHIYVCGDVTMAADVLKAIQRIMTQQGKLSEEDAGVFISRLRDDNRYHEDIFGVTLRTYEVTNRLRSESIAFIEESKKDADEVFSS

| SMILES | Ks (Bacillus subtilis [1]) [µM] | inhibition (Bacillus subtilis [2]) | inhibition (Bacillus subtilis [3]) | Ks (Bacillus subtilis [4]) [µM] | Ki (Nitric oxide synthase 3) [µM] | Ki [5] [µM] | Ki (Nitric oxide synthase 1) [µM] | Activity (Bacillus subtilis [2]) [%] | inhibition (INH) (Bacillus subtilis [6]) [%] |
| --- | --- | --- | --- | --- | --- | --- | --- | --- | --- |
| Cc1cc(N)nc(CCc2cc(CN)cc(CCc3cc(C)cc(N)n3)c2)c1 | 47 | Active | Active | 15 |  |  |  |  |  |
| Cc1cc(N)nc(CCc2cc(CCCN)cc(CCc3cc(C)cc(N)n3)c2)c1 | 19 | Active | Active | 16 |  |  |  |  |  |
| Cc1cc(N)nc(CCc2cc(N)cc(CCc3cc(C)cc(N)n3)c2)c1 | 1.9 |  | Active | 0.91 |  |  |  | 49.2 | 36 |
| Cc1cc(N)nc(CCc2cc(CN)cc(CCc3ccc4cc[nH]c4n3)c2)c1 | 12 | Active | Active | 10 |  | 7.1 | 0.22 |  |  |
| N=C(Nc1cccc(OCC(O)c2cccc(NC(=N)c3cccs3)c2)c1)c1cccs1 (stereo not given) |  | Active | Active |  |  |  |  |  |  |

The next lines start with results.

| Ks (Bacillus subtilis [1]) [µM] | inhibition (Bacillus subtilis [2]) | inhibition (Bacillus subtilis [3]) | Ks (Bacillus subtilis [4]) [µM] | Ki (Nitric oxide synthase 3) [µM] | Ki [5] [µM] | Ki (Nitric oxide synthase 1) [µM] | Activity (Bacillus subtilis [2]) [%] | SMILES | inhibition (INH) (Bacillus subtilis [6]) [%] |
| --- | --- | --- | --- | --- | --- | --- | --- | --- | --- |
| 19 | Active | Active | 12 | 11.8 | 14.4 | 0.196 |  | CNc1cc(C)cc(CCc2cc(C#N)cc(CCc3cc(C)cc(N)n3)c2)n1 |  |
|  | Active | Active |  | 1.56 | 12.8 | 1.27 |  | Cc1cc(N)nc(CCc2cc(C#N)cc(NCCc3ccccn3)c2)c1 |  |
| 1.9 |  |  | 3.2 |  |  |  |  | N=C(NO)NCCC[C@H](N)C(=O)O |  |
